Measurements reported in ChEMBL document CHEMBL1126036, “Quinolone antibacterial agents. Synthesis and structure-activity relationships of a series of amino acid prodrugs of racemic and chiral 7-(3-amino-1-pyrrolidinyl)quinolones. Highly soluble quinolone prodrugs with in vivo pseudomonas activity” (J Med Chem, 1992).

Key:
[1] = Solubility (in 0.1 N HCl); assay type: physicochemical; details: read-out: S
Summary of the method: (§1)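 Solubility was measured either from HPLC peak areas at equilibrium or by a conventional weight-per-volume method. All solutions were held for 24 h before measurement.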

[2] = Solubility (at pH 4); assay type: physicochemical; details: buffer, read-out: S; summary of the method: as §1
[3] = Solubility (at pH 7.4); assay type: physicochemical; details: buffer, read-out: S; summary of the method: as §1
Escherichia coli [4] = assay: In vitro antibacterial activity against gram negative Escherichia coli Vogel.; assay type: functional
Enterococcus faecalis = assay: In vitro antibacterial activity against gram positive Enterococcus faecalis MGH-2.; assay type: functional
[5] = target: DNA gyrase (Escherichia coli) (UniProt P0AES6+P0AES4); assay: In vitro concentration inhibiting DNA gyrase induced cleavage in Escherichia coli H560.; assay type: functional
Summary of the method: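 DNA gyrase test run as described in earlier work. The value is the drug concentration (µg/mL) needed to cause DNA cleavage.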

Enterobacter cloacae = assay: In vitro antibacterial activity against gram negative Enterobacter cloacae MA 2646.; assay type: functional
Klebsiella pneumoniae = assay: In vitro antibacterial activity against gram negative Klebsiella pneumoniae MGH-2.; assay type: functional
Escherichia coli [6] = assay: In vivo potency against acute systemic infection in mouse caused by Escherichia coli Vogel on oral administration by gavage.; assay type: functional; details: read-out: PD50
Summary of the method: (§2)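 Acute systemic mouse infection. A single oral dose was given by gavage at the time of challenge. Potency is reported as the median protective dose (PD50, mg/kg), determined by earlier published methods.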

Streptococcus pneumoniae [7] = assay: In vivo potency against acute systemic infection in mouse caused by Streptococcus pneumoniae SV-1 on oral administration by gavage.; assay type: functional; details: read-out: PD50; summary of the method: as §2
Streptococcus pneumoniae [8] = assay: In vivo potency against acute systemic infection in mouse caused by Streptococcus pneumoniae SV-1 on subcutaneous injection.; assay type: functional; details: sc, read-out: PD50
Summary of the method: (§3)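 Acute systemic mouse infection. A single subcutaneous dose was injected at the time of challenge. Potency is reported as the median protective dose (PD50, mg/kg), determined by earlier published methods.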

Escherichia coli [9] = assay: In vivo potency against acute systemic infection in mouse caused by Escherichia coli vogel on subcutaneous injection.; assay type: functional; details: sc, read-out: PD50; summary of the method: as §3
Pseudomonas aeruginosa = assay: In vitro antibacterial activity against gram negative Pseudomonas aeruginosa UI-18.; assay type: functional
Providencia rettgeri = assay: In vitro antibacterial activity against gram negative Providencia rettgeri M-1771.; assay type: functional
Staphylococcus aureus [10] = assay: In vitro antibacterial activity against gram positive Staphylococcus aureus H-228.; assay type: functional
Streptococcus pyogenes = assay: In vitro antibacterial activity against gram positive Streptococcus pyogenes C-203.; assay type: functional
Staphylococcus aureus [11] = assay: In vitro antibacterial activity against gram positive Staphylococcus aureus UC76.; assay type: functional
Streptococcus pneumoniae [12] = assay: In vitro antibacterial activity against gram positive Streptococcus pneumoniae SV-1.; assay type: functional
[13] = Aqueous solubility; assay type: physicochemical; details: water (aqueous); read-out: S; summary of the method: as §1

| Compound | solubility [1] [mg/mL] | solubility [2] [mg/mL] | solubility [3] [mg/mL] | MIC (Escherichia coli [4]) [µg/mL] | MIC (Enterococcus faecalis) [µg/mL] | Cleavage [5] [µg/mL] | MIC (Enterobacter cloacae) [µg/mL] | MIC (Klebsiella pneumoniae) [µg/mL] | ED50 (Escherichia coli [6]) [mg/kg] | ED50 (Streptococcus pneumoniae [7]) [mg/kg] | ED50 (Streptococcus pneumoniae [8]) [mg/kg] | ED50 (Escherichia coli [9]) [mg/kg] | MIC (Pseudomonas aeruginosa) [µg/mL] | MIC (Providencia rettgeri) [µg/mL] | MIC (Staphylococcus aureus [10]) [µg/mL] | MIC (Streptococcus pyogenes) [µg/mL] | MIC (Staphylococcus aureus [11]) [µg/mL] | MIC (Streptococcus pneumoniae [12]) [µg/mL] | solubility [13] [mg/mL] |
| --- | --- | --- | --- | --- | --- | --- | --- | --- | --- | --- | --- | --- | --- | --- | --- | --- | --- | --- | --- |
| C[C@@H](N)C(=O)NC1CCN(c2cc3c(cc2F)c(=O)c(C(=O)O)cn3C2CC2)C1.Cl.O (stereo partly drawn) | > 100 | > 100 | 0.24 | 0.8 | 0.2 | 1 | 0.8 | 0.8 | > 100 | > 100 | 3.1 | 4.1 | 1.6 | 1.6 | 0.4 | 0.013 | 0.05 | 0.025 | > 100 |
| Cl.N[C@@H]1CCN(c2c(F)cc3c(=O)c(C(=O)O)cn(C4CC4)c3c2F)C1.O |  |  |  | 0.013 | 0.05 | 0.5 | 0.006 | 0.013 | 0.9 | 14 | 9 | 0.2 | 0.1 | 0.025 | 0.05 | 0.05 | 0.006 | 0.025 | 11 |
| Cl.NCC(=O)NC1CCN(c2nc3c(cc2F)c(=O)c(C(=O)O)cn3C2CC2)C1.O (stereo not drawn) | 67 | > 200 |  | 0.2 | 0.8 | 2.5 | 0.4 | 0.4 |  | 37 | 10 |  | 3.1 | 0.8 | 1.6 | 0.1 | 0.4 | 0.8 | > 200 |
| Cl.NCCCC[C@H](N)C(=O)NC1CCN(c2c(F)cc3c(=O)c(C(=O)O)cn(C4CC4)c3c2F)C1.O (stereo partly drawn) |  |  |  | 6.3 | 6.3 |  | 3.1 | 12.5 |  |  |  |  | 12.5 | 12.5 | 0.4 | 6.3 | 0.2 | 6.3 |  |
| Cl.N[C@@H](Cc1ccccc1)C(=O)NC1CCN(c2c(F)cc3c(=O)c(C(=O)O)cn(C4CC4)c3c2F)C1.O (stereo partly drawn) | 7.2 | 21 |  | 0.8 | 25 | 7.5 | 1.6 | 1.6 | 5 |  |  | 1 | 25 | 3.1 | 3.1 | > 25 | 1.6 | > 25 | 31 |
| Cl.NCC(=O)NC1CCN(c2cc3c(cc2F)c(=O)c(C(=O)O)cn3C2CC2)C1.O (stereo not drawn) | > 100 | > 100 | 0.22 | 0.4 | 1.6 | 2.5 | 0.4 | 0.8 | 6.3 | > 100 | 18 | 1.1 | 1.6 | 1.6 | 3.1 | 0.1 | 0.4 | 0.4 | > 100 |
| Cl.N[C@@H](Cc1ccccc1)C(=O)NC1CCN(c2cc3c(cc2F)c(=O)c(C(=O)O)cn3C2CC2)C1.O (stereo partly drawn) | 9.2 | 66 | 0.3 | 0.8 | 0.4 | 25 | 0.8 | 3.1 | 5 | > 50 | 5 | 1 | 6.3 | 3.1 | 0.8 | 0.4 | 0.2 | 0.4 | 44 |
| C[C@H](N)C(=O)N[C@@H]1CCN(c2c(F)cc3c(=O)c(C(=O)O)cn(C4CC4)c3c2F)C1.Cl.O | 6 | 30 | 0.07 | 0.4 | 0.8 | 2.5 | 0.2 | 0.8 | 1 | 25 | 19 | 0.6 | 3.1 | 0.8 | 0.8 | 0.4 | 0.2 | 0.4 | 29 |
| C[C@@H](N)C(=O)NC1CCN(c2c(F)cc3c(=O)c(C(=O)O)cn(C4CC4)c3c2F)C1.Cl.O (stereo partly drawn) | 3.6 | 19.4 |  | 0.2 | 0.025 | 2.5 | 0.4 | 0.4 | 31 | > 100 | 1 | 2 | 1.6 | 0.8 | 0.05 | 0.006 | 0.006 | 0.013 | 42 |
| Cl.NCC(=O)NC1CCN(c2c(F)cc3c(=O)c(C(=O)O)cn(C4CC4)c3c2F)C1.O (stereo not drawn) | 4.6 | 20 |  | 0.2 | 0.4 | 5 | 0.2 | 0.4 | 1 | 29 | 16 | 0.4 | 1.6 | 0.4 | 0.4 | 0.2 | 0.1 | 0.4 | 33 |
| Cl.NCCCC[C@H](N)C(=O)NC1CCN(c2cc3c(cc2F)c(=O)c(C(=O)O)cn3C2CC2)C1.O (stereo partly drawn) | 69 | > 100 | 0.11 | 12.5 | > 25 |  | 12.5 | 12.5 | 10 | > 100 | 12 | 1 | 25 | 25 | 25 | 12.5 | 3.1 | 25 | 93 |
